From ChEMBL document CHEMBL1127475, “Novel amidine-containing peptidyl phosphonates as irreversible inhibitors for blood coagulation and related serine proteases” (J Med Chem, 1994)
Activity calls are given as the source filed them. No cut-off for these calls is given here.

Tests used:
[1] = molecular target: T1, Serine protease 1 (Bos taurus) (UniProt P00760); experiment: The compound was measured for inhibitory activity against bovine trypsin; NI=No inhibition
T1 sequence (whole entry): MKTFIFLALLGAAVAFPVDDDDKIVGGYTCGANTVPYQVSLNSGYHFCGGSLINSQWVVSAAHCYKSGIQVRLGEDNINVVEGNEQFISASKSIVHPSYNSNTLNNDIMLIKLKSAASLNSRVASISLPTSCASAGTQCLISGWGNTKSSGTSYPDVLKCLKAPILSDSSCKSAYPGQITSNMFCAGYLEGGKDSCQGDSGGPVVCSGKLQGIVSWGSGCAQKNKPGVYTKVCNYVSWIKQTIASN
Procedure, shortened: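 Irreversible inactivation by incubation: enzyme (0.03–2.3 µM) mixed with inhibitor (1.7–420 µM, added in Me2SO, 8–12% final) in 0.1 M Hepes, 0.01 M CaCl2, pH 7.5, at 25 °C. Aliquots were taken over time and residual activity read with Z-Phe-Gly-Arg-NA (100–120 µM) at 410 nm. kobs came from ln v0/vt vs time, and kobs/[I] from the average of duplicate or triplicate runs.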

[2] = molecular target: Prothrombin (Homo sapiens) (UniProt P00734); experiment: The compound was measured for inhibitory activity against human thrombin; NI=No inhibition
Procedure, shortened: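 Human thrombin (0.03–2.3 µM) was incubated with inhibitor (1.7–420 µM, added in Me2SO, 8–12% final) in 0.1 M Hepes, 0.5 M NaCl, pH 7.5, at 25 °C. Timed aliquots were assayed for residual activity with Z-Arg-SBzl (80–90 µM) plus 4,4'-dithiodipyridine at 394 nm. Pseudo-first-order kobs came from ln v0/vt vs time, and kobs/[I] was typically averaged over duplicate or triplicate experiments.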

[3] = molecular target: T2, Coagulation factor XII (Homo sapiens) (UniProt P00748); experiment: (§1) The compound was measured for inhibitory activity against human coagulation factor XII
T2 sequence (whole entry): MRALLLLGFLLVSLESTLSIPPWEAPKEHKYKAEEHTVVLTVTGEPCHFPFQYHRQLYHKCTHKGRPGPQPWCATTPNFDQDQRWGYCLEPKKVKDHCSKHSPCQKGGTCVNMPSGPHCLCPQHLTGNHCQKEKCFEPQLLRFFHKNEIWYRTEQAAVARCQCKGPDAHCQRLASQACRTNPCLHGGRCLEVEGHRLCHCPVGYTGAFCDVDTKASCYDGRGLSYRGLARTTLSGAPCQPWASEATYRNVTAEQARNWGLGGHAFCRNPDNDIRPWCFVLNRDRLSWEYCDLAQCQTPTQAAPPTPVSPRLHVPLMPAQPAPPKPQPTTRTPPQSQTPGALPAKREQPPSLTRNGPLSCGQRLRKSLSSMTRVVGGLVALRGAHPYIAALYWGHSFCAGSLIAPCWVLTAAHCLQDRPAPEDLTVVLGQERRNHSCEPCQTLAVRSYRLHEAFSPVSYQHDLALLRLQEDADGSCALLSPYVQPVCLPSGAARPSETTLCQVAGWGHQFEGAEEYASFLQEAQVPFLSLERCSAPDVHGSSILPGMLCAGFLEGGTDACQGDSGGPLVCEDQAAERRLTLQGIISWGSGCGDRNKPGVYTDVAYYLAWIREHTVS
Procedure, shortened: (§2)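 Enzymes (plasma kallikrein and factor XIIa of human origin) at 0.03–2.3 μM were incubated at 25 °C with inhibitor (1.7–420 μM) in 0.1 M Hepes, 0.01 M CaCl2, pH 7.5, 8–12% Me2SO. Timed aliquots were assayed for residual activity with Z-Arg-SBzl (80–90 μM) plus 4,4'-dithiodipyridine, read at 394 nm. Pseudo-first-order kobs came from ln v0/vt vs time; kobs/[I] typically averaged from duplicate or triplicate runs.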

Prothrombin (Bos taurus) = Prothrombin (Bos taurus) (UniProt P00735); experiment: (§3) The compound was measured for inhibitory activity against bovine thrombin
[4] = molecular target: T1, Serine protease 1 (Bos taurus); experiment: The compound was measured for inhibitory activity against bovine trypsin
Procedure, shortened: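 Inactivation by incubation: enzyme (0.03–2.3 μM) with inhibitor (1.7–420 μM) added from Me2SO (8–12% final) in 0.1 M Hepes, 0.01 M CaCl2, pH 7.5, 25 °C. Aliquots withdrawn over time; residual activity read with Z-Phe-Gly-Arg-NA (100–120 μM) at 410 nm. kobs from ln v0/vt vs time; kobs/[I] typically averaged from duplicate or triplicate runs.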

[5] = molecular target: Prothrombin (Homo sapiens) (UniProt P00734); experiment: The compound was measured for inhibitory activity against human thrombin
Procedure, shortened: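 Human thrombin (0.03–2.3 μM) was incubated at 25 °C with inhibitor (1.7–420 μM) in 0.1 M Hepes, 0.5 M NaCl, pH 7.5, 8–12% Me2SO. Residual activity in withdrawn aliquots was measured with Z-Arg-SBzl (80–90 μM) and 4,4'-dithiodipyridine at 394 nm. kobs from ln v0/vt vs time; kobs/[I] typically averaged from duplicate or triplicate experiments.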

[6] = molecular target: Plasma kallikrein (Homo sapiens) (UniProt P03952); experiment: The compound was measured for inhibitory activity against human plasma kallikrein; assay type: cell-free; procedure, shortened: as §2
[7] = molecular target: T3, Coagulation factor XII (Bos taurus) (UniProt P98140); experiment: as §1; procedure, shortened: as §2
T3 sequence (whole entry): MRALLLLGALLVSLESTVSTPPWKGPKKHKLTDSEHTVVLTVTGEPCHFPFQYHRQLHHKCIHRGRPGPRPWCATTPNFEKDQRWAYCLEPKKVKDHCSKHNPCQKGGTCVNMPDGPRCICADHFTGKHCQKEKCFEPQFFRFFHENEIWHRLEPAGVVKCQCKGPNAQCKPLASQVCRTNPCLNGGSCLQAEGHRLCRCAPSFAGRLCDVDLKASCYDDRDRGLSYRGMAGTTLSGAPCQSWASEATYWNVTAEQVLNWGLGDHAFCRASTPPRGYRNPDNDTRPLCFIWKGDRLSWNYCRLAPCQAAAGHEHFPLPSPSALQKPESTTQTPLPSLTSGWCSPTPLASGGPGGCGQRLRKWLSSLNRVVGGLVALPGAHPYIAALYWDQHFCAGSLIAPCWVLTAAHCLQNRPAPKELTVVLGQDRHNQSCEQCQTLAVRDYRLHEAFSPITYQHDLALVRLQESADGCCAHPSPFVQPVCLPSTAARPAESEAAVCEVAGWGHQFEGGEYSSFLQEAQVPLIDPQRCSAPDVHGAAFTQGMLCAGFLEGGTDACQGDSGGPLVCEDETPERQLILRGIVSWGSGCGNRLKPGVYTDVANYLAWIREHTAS

[8] = molecular target: Prothrombin (Homo sapiens) (UniProt P00734); experiment: as §3

Chain of Plasma kallikrein (Homo sapiens) (P03952 20-390 limits assumed): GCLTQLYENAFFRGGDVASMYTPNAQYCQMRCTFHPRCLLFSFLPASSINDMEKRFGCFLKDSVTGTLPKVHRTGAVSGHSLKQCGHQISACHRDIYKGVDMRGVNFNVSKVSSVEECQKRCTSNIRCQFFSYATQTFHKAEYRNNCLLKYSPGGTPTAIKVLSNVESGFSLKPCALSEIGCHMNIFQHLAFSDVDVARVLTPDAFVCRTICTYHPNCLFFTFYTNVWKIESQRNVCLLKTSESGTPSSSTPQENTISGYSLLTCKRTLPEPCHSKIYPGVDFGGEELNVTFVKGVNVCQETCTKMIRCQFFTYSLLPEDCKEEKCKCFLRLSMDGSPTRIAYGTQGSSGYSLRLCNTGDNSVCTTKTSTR
Chain of Plasma kallikrein (Homo sapiens) (P03952 391-638 limits assumed): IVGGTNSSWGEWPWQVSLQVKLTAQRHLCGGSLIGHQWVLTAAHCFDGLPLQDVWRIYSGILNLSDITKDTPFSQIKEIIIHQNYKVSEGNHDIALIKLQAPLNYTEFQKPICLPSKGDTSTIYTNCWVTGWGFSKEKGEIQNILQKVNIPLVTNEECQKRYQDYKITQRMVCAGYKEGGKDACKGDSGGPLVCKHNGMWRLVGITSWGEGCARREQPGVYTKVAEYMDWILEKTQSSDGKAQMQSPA

SMILES | K obs / 1 [3] [M⁻¹ s⁻¹] | K obs / 1 (Prothrombin (Bos taurus)) [M⁻¹ s⁻¹] | K obs / 1 [4] [M⁻¹ s⁻¹] | K obs / 1 [5] [M⁻¹ s⁻¹] | K obs / 1 [6] [M⁻¹ s⁻¹] | further results
CCOP(=O)(OCC)[C@H](Cc1ccc(C(=N)N)cc1)NC(=O)[C@@H]1CCCN1C(=O)OCc1ccccc1 |  |  |  |  |  | K obs / 1 [1]: inactive; K obs / 1 [2]: inactive
N=C(N)c1ccc(C(NC(=O)[C@@H]2CCCN2C(=O)[C@@H](N)Cc2ccccc2)P(=O)(Oc2ccccc2)Oc2ccccc2)cc1 (some centres undefined) | 2.8 | 730 | 110 | 700 | 250 | 
CC(C)(C)OC(=O)N[C@@H](Cc1ccccc1)C(=O)N1CCC[C@H]1C(=O)N[C@@H](Cc1ccc(C(=N)N)cc1)P(=O)(Oc1ccccc1)Oc1ccccc1 |  |  | 130 | 0.7 |  | 
CC(C)(C)OC(=O)N[C@@H](Cc1ccccc1)C(=O)N1CCC[C@H]1C(=O)NC(c1ccc(C(=N)N)cc1)P(=O)(Oc1ccccc1)Oc1ccccc1 (some centres undefined) | 52 | 12000 | 2200 | 11000 | 160 | 
N=C(N)c1ccc(C(NC(=O)CNS(=O)(=O)c2ccc3ccccc3c2)P(=O)(Oc2ccccc2)Oc2ccccc2)cc1 (centres undefined) |  |  | 470 |  | 960 | K obs / 1 [7]: 25 M⁻¹ s⁻¹; K obs / 1 [8]: 170 M⁻¹ s⁻¹
N=C(N)c1ccc(C(NC(=O)OCc2ccccc2)P(=O)(Oc2ccccc2)Oc2ccccc2)cc1 (centres undefined) | 20 | 170 |  | 80 | 18000 | 
N=C(N)c1ccc(C(NC(=O)[C@@H]2CCCN2C(=O)OCc2ccccc2)P(=O)(Oc2ccccc2)Oc2ccccc2)cc1 (some centres undefined) | 2.6 | 70 | 100 | 20 | 60 | 
N=C(N)c1ccc(C[C@H](NC(=O)[C@@H]2CCCN2C(=O)[C@@H](N)Cc2ccccc2)P(=O)(Oc2ccccc2)Oc2ccccc2)cc1 |  |  | 50 | 54 |  | 
N=C(N)c1ccc(C[C@H](NC(=O)OCc2ccccc2)P(=O)(Oc2ccccc2)Oc2ccccc2)cc1 |  |  | 24 | 0.2 |  | 
CC(=O)N[C@H](Cc1ccccc1)C(=O)N1CCC[C@H]1C(=O)N[C@@H](CCCN=C(N)N)P(=O)(Oc1ccccc1)Oc1ccccc1 |  |  |  | 1200 |  | 
N=C(N)c1ccc(C[C@H](N)P(=O)(Oc2ccccc2)Oc2ccccc2)cc1 |  |  | 32 | 2.2 |  | 
